This is a sample that favours compounds with a hit; in the whole collection about 3.2% have one here.
DENV2 CPE: inhibitors of DENV2 cytopathic effect | hit rate 1.7% among 350,000 | DENV2-infected cells, cytopathic effect rescue, plate reader | CPE inhibition, % at 9.99 µM; in the data active means CPE inhibition above about 20%, passing the limit was not always enough; inconclusive means no clear call, values can overlap the other calls; tested in BHK-21 cells;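 further: 0% = median of neutral control wells and 100% = median of positive control wells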
rRNA inh HTS: inhibits bacterial ribosomal RNA function over humanized ribosomes. GFP signal change (wild-type ribosome), % (no concentration beside the values). hit rate 1.6% among 350,000. E. coli WT GFP vs humanized-ribosome RFP mutants, fluorescence, 24 h; stronger effect = lower value; DMSO median 0, no signal -100;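 active means significant combined selectivity score with lowered wild-type GFP, culture density cut under 30%, mutant RFP and density less affected; inactive means any of these conditions unmet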
MLL AF4-AF9 inh: MLL-AF4/AF9 protein interaction inhibition. AlphaScreen, biotin-AF4 peptide binding to FLAG-AF9. inhibition, % at 10 µM. hit rate 0.47% among 350,000;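 active means every replicate reaching a set inhibition limit, whatever the replicate mean, cut at about 25% in these data; inconclusive means mean inhibition reaches that limit but some replicates miss it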;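 further: 0% = plate neutral control median and 100% = total signal loss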
Target sequence (P42568 whole entry, looked up): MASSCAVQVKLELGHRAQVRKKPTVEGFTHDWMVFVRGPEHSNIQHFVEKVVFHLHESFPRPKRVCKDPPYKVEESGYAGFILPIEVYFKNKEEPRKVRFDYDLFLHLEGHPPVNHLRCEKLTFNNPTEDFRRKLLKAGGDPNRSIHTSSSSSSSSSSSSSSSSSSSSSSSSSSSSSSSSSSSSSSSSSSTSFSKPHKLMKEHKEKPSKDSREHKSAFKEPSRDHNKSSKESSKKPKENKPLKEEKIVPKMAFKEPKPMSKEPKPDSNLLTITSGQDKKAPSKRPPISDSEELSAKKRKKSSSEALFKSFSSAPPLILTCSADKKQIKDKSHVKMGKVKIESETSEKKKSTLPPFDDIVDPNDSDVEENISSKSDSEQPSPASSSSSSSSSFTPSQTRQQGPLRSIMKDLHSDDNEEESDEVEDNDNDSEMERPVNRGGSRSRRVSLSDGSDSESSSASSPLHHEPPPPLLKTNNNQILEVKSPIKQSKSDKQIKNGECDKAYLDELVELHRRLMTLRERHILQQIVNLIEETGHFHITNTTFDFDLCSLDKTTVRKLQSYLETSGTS
PfHsp90 set2: reduces growth (ATP signal) of yeast expressing P. falciparum Hsp90. inhibition, % at 9.4 µM. hit rate 0.32% among 310,000. S. cerevisiae expressing PfHsp90, BacTiter-Glo ATP, 48 h; yeast lacking PDR1 and PDR3 efflux regulators;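 active means every replicate shows inhibition above about 80%, whatever the replicate mean, limit read from the data; inconclusive means mean inhibition reaches the set limit but some replicate falls short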;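 further: 0% = DMSO neutral controls and 100% = 20 µM radicicol positive controls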
Cneo AK release: causes C. neoformans cell lysis | adenylate kinase release luminescence, 4 h; normalised: neutral wells 0, clomiphene wells 100 | hit rate 0.2% among 360,000 | lysis activity, % at 15 µM;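 active means mean lysis activity across replicates of at least 80%, whatever share of replicates individually reach that level; inactive means mean lysis activity below 80%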
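Material: C. neoformans cells | Amount: Yeast cell density of 5 × 10^6 cells/mL | Medium: Fresh YPD growth medium | Dosing: Single dose | Times: Static 4 h at 37 °C with compound, 1 h detection | Detection: AK luminescence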
S100A4 MyoIIA: S100A4-myosin IIA interaction inhibition. inhibition, % at 10.7 µM. hit rate 0.14% among 360,000. AID 652163. S100A4/TAMRA-MyoIIA peptide fluorescence polarization. P26447;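 active means mean inhibition of at least 70% across replicates, with every replicate also reaching that level; inconclusive means mean inhibition reaches 70% but some replicates fall short; inactive means mean inhibition below 70%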
Target sequence (P26447 whole entry, looked up): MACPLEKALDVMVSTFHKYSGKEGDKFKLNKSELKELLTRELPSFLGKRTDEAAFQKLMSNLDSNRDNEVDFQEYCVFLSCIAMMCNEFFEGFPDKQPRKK
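Material: S100A4 monomer protein | Medium: HEPES pH 7.2 with CaCl2, KCl, NaCl, DTT, Triton | Reagent: Labelled myosin peptide probe, 5 nM | Doses: One dose per compound | Times: 5 min incubation before reading | Benchmarks: Neutral control DMSO, positive control TFP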
Active calls of the source: *; ? = inconclusive; . = no result given; ! = repeats disagree.

SMILES | DENV2 CPE | rRNA inh HTS | MLL AF4-AF9 inh | PfHsp90 set2 | Cneo AK release | S100A4 MyoIIA
COC(=O)N(C)C[C@H]1OCc2ccccc2-c2ccccc2C(=O)N([C@@H](C)CO)C[C@@H]1C | -2.0 | 1.8 | -2.3 | . | -2.0 | -1.2
C#CCOCCOCCOCCNc1nc(N2CCN(C(=O)[C@H](CCCCN)n3cc(C(N)[C@H](C)CC)nn3)CC2)nc(N2CCN(C(=O)[C@H](CCC(=O)O)n3cc(C(N)[C@H](C)CC)nn3)CC2)n1 (stereo partly drawn) | . | . | . | 10.0 | -0.2 | .
CCOC(=O)c1c(CS(=O)(=O)c2ccccc2)n(C)c2cc(Br)c(O)c(CN(C)C)c12 | -4.9 | -9.3 | 5.9 | -8.4 | . | -1.4
Cn1cc(C(CO)Cc2ccccc2)c2ccccc21 (stereo not drawn) | 25.4* | -8.1 | -2.0 | -11.5 | 0.0 | -2.9
O=C(/C=C/c1cccc([N+](=O)[O-])c1)c1ccco1 | -4.5 | 16.6 | -8.8 | 85.2* | 0.0 | -3.6
N/C(=N\OC(=O)Cc1ccccc1)c1ccccc1Cl | -3.8 | -17.4* | 1.1 | 9.8 | . | -6.2
COCC#Cc1cnc2c(c1)C(=O)N([C@H](C)CO)C[C@@H](C)[C@H](CN(C)Cc1ccccc1F)O2 | . | 1.2 | -0.6 | . | . | .
NS(=O)(=O)c1ccc(Sc2nc3ccccc3s2)c([N+](=O)[O-])c1 | -8.1 | -25.1* | 4.2 | -1.0 | 0.9 | -3.3
CN(C)C(=O)C[C@@H]1CC[C@H]2[C@@H](COC[C@@H](O)CN2CC2CCCC2)O1 | -2.0 | -0.9 | -10.3 | . | -1.3 | 2.5
COc1ccccc1N1CCN(C(=O)c2oc3ccc(Br)cc3c2C)CC1 | 11.5 | -9.9 | -3.5 | -62.0 | . | -3.3
C[C@H](CO)N1C[C@H](C)[C@@H](CN(C)C(=O)Nc2ccc(C(F)(F)F)cc2)Oc2c(NC(=O)C3CC3)cccc2C1=O | -4.8 | -5.4 | . | . | 0.0 | 14.3
COC(=O)c1ccccc1NC(=O)c1ccc2c(c1)CC(C)O2 (stereo not drawn) | 9.3 | -29.1* | -5.5 | -10.3 | -1.9 | -5.6
O=C(Nc1ccnn1C1CCN(CC(O)CO)CC1)C1CCCC1 (stereo not drawn) | 70.8* | 1.0 | 0.1 | 4.4 | 0.9 | -7.9
CC(C)C(=O)Nc1nnc(S(=O)(=O)N2CCc3ccccc32)s1 | 106.6* | 7.6 | -2.3 | -0.9 | -0.3 | -1.8
CCCn1c(N2CCN(C(=O)Nc3ccc(Cl)cc3)CC2)nc2ccccc21 | 13.3 | -26.2* | 0.5 | 15.3 | 2.9 | -3.2
O=C(C[C@@H]1C=C[C@@H](NC(=O)C2CCC2)[C@@H](CO)O1)Nc1nccs1 | 0.4 | 1.1 | -1.6 | . | -1.4 | 0.5
Cn1nnnc1Sc1ncnc2scc(-c3ccccc3C(F)(F)F)c12 | -8.4 | -17.9* | -13.9 | -15.1 | -1.5 | -0.5
CCS(=O)(=O)Nc1ccc2c(c1)C(=O)N(C)[C@@H]1CC[C@H](CC(=O)NC3CCCCC3)O[C@H]1CO2 | 76.3* | 2.5 | -1.6 | . | 58.2 | 4.6
C[C@H]1CN([C@@H](C)CO)C(=O)Cc2cc(NC(=O)Cn3cnnn3)ccc2O[C@@H]1CN(C)C(=O)Nc1ccc(F)cc1 | . | 5.3 | . | . | . | .
O=C(C[C@H]1C/C=C\C[C@@H](Cc2ccc(F)cc2)C(=O)OC[C@H]2CCCN2C1=O)N[C@@H](CO)Cc1ccccc1 | ? | -4.8 | 0.4 | 4.1 | 0.5 | -1.2
CCCN1C[C@@H](C)[C@H](OC)CN(C)C(=O)c2ccc(NC(=O)c3cccc(F)c3)cc2OC[C@@H]1C | 7.7 | -3.7 | 45.0* | . | 114.7* | 1.1
O=C(COc1ccc(Br)cc1)NCc1ccccn1 | . | 6.1 | -1.8 | 2.4 | 1.9 | 1.8
O=C(Cc1ccncc1)NCC[C@@H]1CC[C@@H](NS(=O)(=O)c2ccccc2Cl)[C@@H](CO)O1 | -5.3 | 0.9 | -1.8 | . | -1.1 | 14.2
C[C@H](CO)N1C[C@H](C)[C@H](CN(C)Cc2cccc(F)c2)Oc2ncc(C3=CCCCC3)cc2C1=O | 23.3* | 3.9 | 0.6 | . | . | -21.5
CO[C@@H]1CN(C)C(=O)c2cc(NC(=O)c3cc(C)on3)ccc2OC[C@@H](C)N(CC2CC2)C[C@H]1C | . | -2.8 | . | . | . | .
SMILES | DENV2 CPE | rRNA inh HTS | MLL AF4-AF9 inh | PfHsp90 set2 | Cneo AK release | S100A4 MyoIIA
COc1cccc(S(=O)(=O)Nc2ccc3c(c2)OC[C@@H](C)NC[C@H](C)[C@@H](OC)CN(C)C3=O)c1 | -13.3 | 2.4 | -0.5 | . | 98.0* | 10.0
Cc1noc(C)c1S(=O)(=O)N(C)C[C@@H]1Oc2ccc(NS(=O)(=O)c3cccs3)cc2CC(=O)N([C@@H](C)CO)C[C@H]1C | -13.8 | -0.3 | 25.6* | . | 52.6 | 4.3
C[C@H](CO)N1C[C@H](C)[C@@H](CN(C)C)Oc2ccc(NC(=O)Nc3ccc(F)cc3)cc2C1=O | 75.3* | -0.3 | -2.3 | . | -0.4 | 36.5
CCC(=O)N[C@H]1C=C[C@@H](CC(=O)NCc2cc(F)cc(F)c2)O[C@@H]1CO | -12.0 | 1.1 | 0.2 | . | -0.5 | 44.6
CCN(C(=O)c1cn(C)c(=O)c2cc(OC)c(OC)cc12)c1cc(C)ccc1C | . | . | . | 4.2 | 1.3 | .
C[C@H](CO)N1C[C@H](C)[C@H](CN(C)C)Oc2c(NC(=O)C3CC3)cccc2C1=O | -7.4 | 2.8 | -0.4 | . | -3.3 | 7.7
O=C(c1cccc(F)c1)N1C[C@H]2[C@@H](c3ccccc31)[C@@H](CO)N2C(=O)c1cccc(F)c1 | 20.9* | -1.1 | -0.2 | . | 0.0 | 7.7
N#CCCc1cccc(CCC#N)c1 | 119.5* | 6.6 | -2.5 | -6.9 | 6.6 | -2.0
CCCN1[C@@H]2Cn3c(ccc(-c4cccnc4)c3=O)[C@H]1[C@@H](C(=O)NCCc1cn(C)cn1)[C@@H]2CO | -1.2 | 1.9 | -2.0 | . | -0.7 | 0.9
C[C@@H]1CCCCO[C@@H](CN(C)S(C)(=O)=O)[C@H](C)CN([C@H](C)CO)C(=O)c2cc(NC(=O)c3ccccc3)ccc2O1 | -3.7 | 1.0 | -14.1 | . | 4.5 | 1.6
C[C@H]1CCCCO[C@H](CN(C)C(=O)Nc2cccc3ccccc23)[C@@H](C)CN([C@@H](C)CO)C(=O)c2cc(NS(=O)(=O)c3ccc(F)cc3)ccc2O1 | 26.1* | 0.3 | 4.0 | . | 2.8 | -2.8
O=C(C[C@H]1CC[C@@H]2[C@H](COC[C@H](O)CN2CC2CCCCC2)O1)NCc1ccc(F)cc1 | -3.9 | -24.4 | 0.6 | . | -2.9 | -4.4
COc1ccc(N2CCN(Cc3cc(=O)oc4ccc(Cl)cc34)CC2)cc1 | . | . | . | -166.8 | -2.3 | .
O=c1oc(-c2ccccc2NS(=O)(=O)c2ccc(F)cc2)nc2ccccc12 | 0.8 | -32.2* | . | -16.1 | -2.5 | 0.9
